Results as given in PubChem BioAssay.
Results filed as inconclusive are left out.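 Rule for the calls, unless noted: active = inhibition over a set limit, the all-compound mean plus 3 SD, in both replicate runs; inconclusive = over that limit in just one replicate run; inactive = at or under that limit in both runs.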

Key:
[1] = S. cerevisiae growth inhibition in permissive medium (OD615), pilot counter-assay for S. cerevisiae lifespan shortening project, permissive growth control (AID 705;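 active = growth inhibition above 25% in both replicates, a cutoff set 3 SD above the mean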); conditions: OD615, 24 h, at 10 µM, hits give high values
How it was run: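 Test system: Saccharomyces cerevisiae strain carrying genetically modified DeaD replicative-lifespan system; buffer or medium: SC raffinose/galactose permissive medium; dosing: one dose 10 µM, DMSO 0.25% final; times: 24 h exposure, 30 °C; measured by: OD at 615 nm; read-out basis: growth inhibition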

[2] = S. cerevisiae growth inhibition in restrictive medium, OD615, pilot screen, restrictive growth control, yeast lifespan reduction project (AID 706;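 active = growth inhibition above a set limit, 3 SD over mean compound inhibition, in both replicates, cut at about 43% in these data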;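 note: modified DeaD lifespan yeast strain shifted to restrictive glucose medium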); conditions: OD615, 48 h, at 10 µM, hits give high values
How it was run: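 material = engineered S. cerevisiae DeaD strain | buffer or medium = glucose-based CSMM-D restrictive medium | dosing = one concentration, 10 µM final, 0.25% DMSO | schedule = 4 h pre-growth plus 48 h compound exposure, 30 °C | detection = OD615 absorbance reading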

[3] = doxorubicin toxicity protection in MRP-1 cells – H69AR cells, CellTiter-Glo, duplicate, MRP-1 activator project, pilot screen (AID 807;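 active = viability increase at or above a cutoff of the median across tested compounds plus 3 SD, cut at about 8.5% in these data, passing the limit was not always enough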;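 note: compound pretreatment 18-22 h then 72 h combined with doxorubicin; 0% = doxorubicin alone and 100% = vehicle without doxorubicin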); conditions: H69AR viability with doxorubicin, CellTiter-Glo luminescence; at 10 µM; hits give high values
[4] = viability of HCT116 without oncogenic beta-catenin – human colon tumor cells, pilot screen (AID 823;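 active = cell viability at or below a set limit in both duplicate runs, the limit being the all-compound median minus 4 SD, cut at about 23% in these data, passing the limit was not always enough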;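 note: 0% = wells killed by 20 µM Hyamine and 100% = untreated DMSO cell wells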); conditions: HCT116 beta-catenin knockout viability, CellTiter-Glo, 60 h; at 10 µM; hits give low values
[5] = viability of PTEN-null HCT116 cells – cell-based, HCT116 clonal line, CellTiter-Glo, pilot screen (AID 824;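 active = viability at or below 27.92% in each of two runs, the all-compound median minus 4 SD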;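 note: 0% = 20 µM Hyamine control and 100% = vehicle cell control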); conditions: HCT116 PTEN-deleted viability, 60 h, at 10 µM, hits give low values
[6] = RAM pathway blockade in budding yeast – dse1pr::URA3 reporter, 5-FOA selection, pilot screen (AID 869);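 note: 0% = DMSO wells with no growth and 100% = 10 µM 1-NA-PP1 with full growth; RAM network block rescues cells from 5-FOA so hits raise OD615 growth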; conditions: S. cerevisiae dse1pr::URA3 5-FOA growth, OD615, 2 d; at 10 µM; hits give high values; strain carries analog-sensitive mutant Cbk1 kinase
[7] = RAM signaling pathway blockade in yeast – S. cerevisiae, Pdr1DBD-CYC8 efflux-inhibited sensitized strain, primary screen (AID 1298;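 active = RAM network inhibition above 8.4% in each of two replicates, 3 SD over the compound average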;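 note: 0% = DMSO untreated cells without growth and 100% = 10 µM 1-NA-PP1 full growth; higher means more yeast growth rescued from 5-FOA killing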); conditions: S. cerevisiae cbk1-as DSE1-URA3 strain, 5-FOA growth OD615, 2 d; at 50 µM; hits give high values

CCCCNC(=O)CS(=O)Cc1nc(-c2ccc(C)cc2)oc1C (stereo not given)
inactive: growth inhibition [1] -7.66% | growth inhibition [2] 0.83% | viability increase [3] -2.08% | viability [4] 87.4% | viability [5] 88.5% | inhibition [6] -0.365% | RAM network inhibition [7] 2.19%

CCC(C)Sc1nc2c([nH]c3ccccc32)c(=O)n1C (stereo not given)
inactive: growth inhibition [1] -16.9% | growth inhibition [2] -15.8% | viability increase [3] -4.85% | viability [4] 72.4% | viability [5] 70.6% | inhibition [6] 2.48% | RAM network inhibition [7] 3.48%

COc1ccc(S(=O)(=O)Cc2ccc(C(=O)NCc3ccc(F)cc3)o2)cc1
inactive: growth inhibition [1] -13.6% | growth inhibition [2] -14.1% | viability increase [3] -0.39% | viability [4] 92.2% | viability [5] 87.5% | inhibition [6] 0.735% | RAM network inhibition [7] 2.4%

CC(=O)NC(O)C(=O)c1ccccc1 (stereo not given)
inactive: growth inhibition [1] 5.71% | growth inhibition [2] 3.38% | viability increase [3] -2.24% | viability [4] 97% | viability [5] 89.6% | inhibition [6] -0.095% | RAM network inhibition [7] 3.35%

Cc1oc(-c2ccccc2)nc1CS(=O)CC(=O)N1CCc2ccccc2C1 (stereo not given)
inactive: growth inhibition [1] 5.38% | growth inhibition [2] 22.9% | viability increase [3] -2.89% | viability [4] 97.8% | viability [5] 99.8% | inhibition [6] 1.62% | RAM network inhibition [7] 1.69%

COc1ccccc1NC(=O)C1=C(C)NC(=O)NC1c1ccc(C)cc1 (stereo not given)
inactive: growth inhibition [1] -6.15% | growth inhibition [2] -13.7% | viability increase [3] -1.68% | viability [4] 105% | viability [5] 95.6% | inhibition [6] 1.23% | RAM network inhibition [7] -1.08%

COc1cccc(NC(=O)CSc2nnc(-c3ccc(C)cc3)o2)c1
inactive: growth inhibition [1] -10.3% | growth inhibition [2] -11.9% | viability increase [3] -0.97% | viability [4] 93.9% | viability [5] 93.8% | inhibition [6] 2.13% | RAM network inhibition [7] 4%

CCOC(=O)Cn1c(=O)oc2cc(S(=O)(=O)NCC3CCCO3)ccc21 (stereo not given)
inactive: growth inhibition [1] -10.1% | growth inhibition [2] -10.7% | viability increase [3] -1.7% | viability [4] 99.8% | viability [5] 103% | inhibition [6] 0.325% | RAM network inhibition [7] 2.41%

COc1ccc(OC)c(NC(=O)c2c(NC(=O)CNCc3ccco3)sc3c2CCC3)c1
inactive: growth inhibition [1] -0.125% | growth inhibition [2] -0.495% | viability increase [3] -3.56% | viability [4] 95.8% | viability [5] 88.2% | inhibition [6] 1.28% | RAM network inhibition [7] 7.95%

CCCCN1C(=O)/C(=C2\SC(N3CCCCC3)=NC2=O)c2ccccc21
inactive: growth inhibition [1] -4.39% | growth inhibition [2] 14.6% | viability increase [3] -2.31% | viability [4] 48.4% | viability [5] 45.8% | inhibition [6] 1.53% | RAM network inhibition [7] 3.38%

COc1ccc(C(=O)Nc2ccc(Cl)cc2C(=O)NCc2ccco2)cc1OC
inactive: growth inhibition [1] -0.55% | growth inhibition [2] -8.55% | viability increase [3] -4.93% | viability [4] 73.4% | viability [5] 68.9% | inhibition [6] 0.625% | RAM network inhibition [7] 7.76%

Cc1ccc(OCCNC(=O)c2ccco2)cc1C
inactive: growth inhibition [1] 0.475% | growth inhibition [2] -5.61% | viability increase [3] -1.46% | viability [4] 102% | viability [5] 101% | inhibition [6] 1.63% | RAM network inhibition [7] -1.46%

O=C(Nc1nccs1)c1cc(S(=O)(=O)N2CCOCC2)ccc1Cl
inactive: growth inhibition [1] -0.79% | growth inhibition [2] -2.65% | viability increase [3] -3.96% | viability [4] 97.8% | viability [5] 91% | inhibition [6] 1.35% | RAM network inhibition [7] 4.18%

COc1cc(OC)cc(C(=O)OCn2nnc3ccccc3c2=O)c1
inactive: growth inhibition [1] -9.62% | growth inhibition [2] -4.46% | viability increase [3] -0.87% | viability [4] 101% | viability [5] 96.1% | inhibition [6] 1.33% | RAM network inhibition [7] 7.22%

c1ccc(-c2nnn(C34CC5CC(CC(C5)C3)C4)n2)cc1
inactive: growth inhibition [1] -4.34% | growth inhibition [2] -0.125% | viability increase [3] 0.19% | viability [4] 90.8% | viability [5] 84.9% | inhibition [6] 0.215% | RAM network inhibition [7] 5.67%
